Calls of active or inactive are those of the source. The rule behind the calls is not given here.
Tests used:
Homo sapiens = species: Homo sapiens; experiment: Upregulation of CD69/CD25 levels in human CD8-positive T cells expressing alpha-beta TCR; assay type: functional, cell-based
In short: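 Healthy-donor human PBMC incubated 18 h with medium or compound (range up to 100 μM). CD3+ CD8+ αβ T cells were gated and analysed by flow cytometry for cell-surface CD69 and CD25 upregulation.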

[1] = target: T1, Butyrophilin subfamily 3 member A1 (Homo sapiens, UniProt O00481); experiment: Binding affinity to butyrophilin 3A1 in human Vgamma9/Vdelta2 T-cells assessed as activation of Vgamma9/Vdelta2 T-cell-mediated lysis of human T24 cells preincubated for 4 hrs followed by compound washout measured after 18 hrs
In short: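 T24 urinary bladder carcinoma cells (target) pulsed 4 h with 10 nM prodrug, medium, or 10 μM zoledronate. They were then cocultured 18 h with in vitro expanded Vγ9/Vδ2 T cells (effector) across target/effector ratios. Specific killing was scored by amine-reactive dead cell marker staining. Summary is at 1:10 target/effector, mean ± SD, n = 2, with one-way ANOVA.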
Target sequence in this assay (O00481 30-513 limits assumed): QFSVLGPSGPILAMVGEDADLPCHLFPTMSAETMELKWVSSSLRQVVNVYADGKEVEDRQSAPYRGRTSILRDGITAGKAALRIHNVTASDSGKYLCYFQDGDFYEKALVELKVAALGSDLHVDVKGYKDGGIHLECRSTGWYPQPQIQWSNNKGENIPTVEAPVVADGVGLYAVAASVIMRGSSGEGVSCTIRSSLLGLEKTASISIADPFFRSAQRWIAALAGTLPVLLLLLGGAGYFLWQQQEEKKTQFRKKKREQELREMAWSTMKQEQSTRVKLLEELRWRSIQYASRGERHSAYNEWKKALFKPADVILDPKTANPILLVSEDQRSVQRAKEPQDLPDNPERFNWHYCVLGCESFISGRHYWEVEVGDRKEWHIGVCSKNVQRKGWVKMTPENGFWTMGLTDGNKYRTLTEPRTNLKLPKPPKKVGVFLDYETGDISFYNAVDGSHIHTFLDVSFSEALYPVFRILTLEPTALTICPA

[2] = target: T1, Butyrophilin subfamily 3 member A1; experiment: Binding affinity to butyrophilin 3A1 in human Vgamma9/Vdelta2 T-cells assessed as activation of Vgamma9/Vdelta2 T-cells by upregulation of CD69 and CD25 after 18 hrs
In short: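 Healthy-donor PBMC incubated 18 h with medium or titrated compound (up to 100 μM). TCR Vγ9+/Vδ2+ cells were gated and scored by flow cytometry for surface CD69 and CD25 upregulation versus medium control.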

[3] = target: T1, Butyrophilin subfamily 3 member A1; experiment: Binding affinity to butyrophilin 3A1 in human Vgamma9/Vdelta2 T-cells assessed as activation of Vgamma9/Vdelta2 T-cells by measuring levels of CD69 and CD25 at 0.1 uM after 18 hrs relative to control
In short: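 Healthy-donor PBMC incubated 18 h with medium or titrated compound (up to 100 μM). TCR Vγ9+/Vδ2+ cells were gated and scored by flow cytometry for surface CD69 and CD25 upregulation versus medium control. EC50 was taken from titration curves, n = 4–5 donors.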
Target sequence in this assay (O00481 30-513 limits assumed): as above

[4] = target: T1, Butyrophilin subfamily 3 member A1; experiment: Potency index, ratio of zoledronate EC50 to test compound EC50 for binding affinity to butyrophilin 3A1 in human Vgamma9/Vdelta2 T-cells assessed as activation of Vgamma9/Vdelta2 T-cells by upregulation of CD69 and CD25
Target sequence in this assay (O00481 30-513 limits assumed): as above

[5] = target: T1, Butyrophilin subfamily 3 member A1; experiment: Ratio of ED50 for binding affinity to butyrophilin 3A1 in human Vgamma9/Vdelta2 T-cells for Vgamma9/Vdelta2 T-cell-mediated lysis of human T24 cells to EC50 for binding affinity to butyrophilin 3A1 for activation of Vgamma9/Vdelta2 T-cells
Target sequence in this assay (O00481 30-513 limits assumed): as above

[6] = target: T1, Butyrophilin subfamily 3 member A1; experiment: Binding affinity to butyrophilin 3A1 in human Vgamma9/Vdelta2 T-cells assessed as activation of Vgamma9/Vdelta2 T-cells by measuring levels of CD69 and CD25 at 10 uM after 18 hrs relative to control
In short: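 Human PBMC from healthy donors incubated 18 h with medium or compound (titrations up to 100 μM). Vγ9/Vδ2 T cells gated by TCR Vγ9 and Vδ2 expression. Surface CD69 and CD25 upregulation measured by flow staining and compared with medium control. n = 4–5 donors.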
Target sequence in this assay (O00481 30-513 limits assumed): as above

Which results are given for `C/C(=C\COP(=O)(N[C@@H](C)C(=O)OC(C)(C)C)Oc1ccccc1)CO[Si](C)(C)C(C)(C)C` (some centres not stated)?
Activity (Homo sapiens): inactive; ED50 [1]: > 100000 nM; EC50 [2]: 8.92 nM; Activity [3]: 29.9%

`C/C(=C\COP(=O)(N[C@@H](C)C(=O)OCc1ccccc1)Oc1ccccc1)CO[Si](C)(C)C(C)(C)C` (some centres not stated) was tested. Which Activity (Homo sapiens) did it give?
The Activity was “inactive”.

And the ED50 [1]?
Its ED50 is 8510 nM.

And the EC50 [2]?
The EC50 was 0.45 nM.

And the Ratio EC50 [4]?
Its Ratio EC50 is 1080.

What about the Ratio [5] of the same molecule?
Its Ratio is 12900.

What about the Activity [3] of the same molecule?
The Activity was 50.6%.

Which results are given for `C/C(=C\COP(=O)(N[C@@H](C)C(=O)OC(C)C)Oc1ccccc1)CO[Si](C)(C)C(C)(C)C` (some centres not stated)?
Activity (Homo sapiens): inactive; ED50 [1]: 83200 nM; EC50 [2]: 10.6 nM; Ratio [5]: 7830; Activity [3]: 31%

What does the source list for `C/C(=C\COP(=O)(O)OP(=O)(O)O)CO`?
Activity (Homo sapiens): inactive; ED50 [1]: > 100000 nM

`COC(=O)[C@H](C)NP(=O)(OC/C=C(\C)CO[Si](C)(C)C(C)(C)C)Oc1ccccc1` (some centres not stated) was tested. Which Activity (Homo sapiens) did it give?
The Activity was “inactive”.

What about the ED50 [1] of the same molecule?
Its ED50 is 29500 nM.

And the EC50 [2]?
Its EC50 is 1.38 nM.

And the Ratio [5]?
The Ratio was 21400.

And the Activity [3]?
Its Activity is 39%.

Which results are given for `O=P(O)(O)C(O)(Cn1ccnc1)P(=O)(O)O` [ZOLEDRONIC ACID]?
Activity (Homo sapiens): inactive; Activity [6]: 39.2%; ED50 [1]: > 100000 nM; EC50 [2]: 487 nM

`C/C(=C\CO)CO[Si](C)(C)C(C)(C)C` was tested. Which Activity [2] did it give?
Its Activity is “inactive”.

Reference: ChEMBL document CHEMBL4118107, “Synthesis and Biological Evaluation of ( E)-4-Hydroxy-3-methylbut-2-enyl Phosphate (HMBP) Aryloxy Triester Phosphoramidate Prodrugs as Activators of Vγ9/Vδ2 T-Cell Immune Responses” (J Med Chem, 2018)
